Our source for the Decrease, inhibition and IC50 values is ChEMBL document CHEMBL1132971, “New azolidinediones as inhibitors of protein tyrosine phosphatase 1B with antihyperglycemic properties” (J Med Chem, 2000).

Test [1] deals with Mus musculus. In words: Evaluated in vivo for their ability to decrease plasma glucose levels in diabetic C57BL/KsJ db/db mouse at a dose 100 mg/kg/day. The class given is functional. In a few lines: (§1)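 Diabetic db/db or ob/ob mice dosed orally once daily for 4 days. Plasma glucose and insulin reported as percent change from a vehicle-treated group. 4-6 mice per group. Significance set at p < 0.05 or p < 0.01 versus vehicle; NS means generally less than -15% change.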

The target of test [2] is T1, Tyrosine-protein phosphatase non-receptor type 1 (Rattus norvegicus) (UniProt P20417).
T1 sequence (whole entry): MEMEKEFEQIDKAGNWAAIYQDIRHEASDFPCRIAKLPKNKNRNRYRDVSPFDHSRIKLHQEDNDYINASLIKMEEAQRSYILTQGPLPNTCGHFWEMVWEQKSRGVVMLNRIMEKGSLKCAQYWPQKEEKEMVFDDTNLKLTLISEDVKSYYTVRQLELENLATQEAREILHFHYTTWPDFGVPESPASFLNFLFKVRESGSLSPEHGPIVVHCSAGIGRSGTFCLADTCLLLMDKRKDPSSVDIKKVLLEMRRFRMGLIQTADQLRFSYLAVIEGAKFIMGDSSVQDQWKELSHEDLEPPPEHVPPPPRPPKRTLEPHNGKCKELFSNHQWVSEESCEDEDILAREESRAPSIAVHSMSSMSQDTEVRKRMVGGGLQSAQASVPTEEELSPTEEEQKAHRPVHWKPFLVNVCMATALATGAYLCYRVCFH
In words: Inhibition of PTPase (PTP1B) activity in rat hepatic membrane at 50 uM concentration, using pNPP as the substrate. The class given is cell membranes. The note with it: Liver. In a few lines:
(§2)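 Liver membranes from male Sprague-Dawley rats (100-150 g), about 30 µg protein per well. Preincubated 10 min at 37 °C with compound in 1.25% DMSO in 50 mM HEPES pH 7.4. Then 6.33 mM pNPP for 30 min at 37 °C, stopped with NaOH. p-Nitrophenol read at 410 nm. Run in triplicate. Reported as percent of untreated control.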

Test [3] has as its system Mus musculus. The test can be described thus: Evaluated for their ability to decrease plasma insulin levels in mouse at a dose 100 mg/kg/day.([…]). The class given is functional. In a few lines:
as §1

For test [4], the system named is Mus musculus. The test can be described thus: Evaluated in vivo for their ability to decrease plasma glucose levels in diabetic C57BL/KsJ ob/ob mouse at a dose 100 mg/kg/day.([…]). The class given is functional. In a few lines:
as §1

Test [5] concerns the target T1, Tyrosine-protein phosphatase non-receptor type 1 (Rattus norvegicus). The test can be described thus: IC50 for PTPase activity, recombinant r-PTP1B as the enzyme .
Test [6] relates to Mus musculus. The test can be described thus: Evaluated for their ability to decrease plasma insulin levels in mouse at a dose 100 mg/kg/day; **p indicates <0.01. The class given is functional. In a few lines: (§3)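 Mice dosed orally once daily for 4 days; plasma glucose and insulin measured and expressed as percent change versus a vehicle-treated group (mean ± SE, 4-6 mice/group). NS is generally less than -15% change. Significance is versus vehicle-treated mice.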

Test [7] relates to Mus musculus. The test can be described thus: Evaluated in vivo for their ability to decrease plasma glucose levels in diabetic C57BL/KsJ db/db mouse at a dose 100 mg/kg/day; *p indicates <0.05. The class given is functional. In a few lines:
as §3

Test [8] concerns Mus musculus. In words: (§4) Evaluated in vivo for their ability to decrease plasma glucose levels in diabetic C57BL/KsJ ob/ob mouse at a dose 100 mg/kg/day; **p indicates <0.01. The class given is functional. In a few lines: as §1
The target in test [9] is T2, Tyrosine-protein phosphatase non-receptor type 1 (Rattus norvegicus, UniProt P20417).
T2 sequence (P20417 whole entry): T1 sequence (whole entry)
In words: Concentration required to inhibit PTPase activity, recombinant r-PTP1B as the enzyme at a concentration 2.5 uM. In a few lines:
(§5)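 Rat recombinant PTP1B in 33 mM TRIS-HCl, 2 mM EDTA, 50 mM β-mercaptoethanol, pH 7.4 (about 1000-2000 nmol/min/mg). Preincubated 10 min at 37 °C with or without compound in HEPES buffer pH 7.4. Released phosphate read by malachite green-ammonium molybdate at 650 nm against a phosphate standard. Quadruplicates. IC50 by four-parameter logistic fit.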

For test [10], the system named is Mus musculus. The test can be described thus: Evaluated for their ability to decrease plasma insulin levels in mouse at a dose 100 mg/kg/day.,**p indicates <0.01. The class given is functional. In a few lines: as §3
Test [11] deals with Mus musculus. The test can be described thus: Evaluated in vivo for their ability to decrease plasma glucose levels in diabetic C57BL/KsJ ob/ob mouse at a dose 100 mg/kg/day.,**p indicates <0.01. The class given is functional. In a few lines: as §3
Test [12] has as its target T3, Tyrosine-protein phosphatase non-receptor type 1 (Homo sapiens) (UniProt P18031).
T3 sequence (whole entry): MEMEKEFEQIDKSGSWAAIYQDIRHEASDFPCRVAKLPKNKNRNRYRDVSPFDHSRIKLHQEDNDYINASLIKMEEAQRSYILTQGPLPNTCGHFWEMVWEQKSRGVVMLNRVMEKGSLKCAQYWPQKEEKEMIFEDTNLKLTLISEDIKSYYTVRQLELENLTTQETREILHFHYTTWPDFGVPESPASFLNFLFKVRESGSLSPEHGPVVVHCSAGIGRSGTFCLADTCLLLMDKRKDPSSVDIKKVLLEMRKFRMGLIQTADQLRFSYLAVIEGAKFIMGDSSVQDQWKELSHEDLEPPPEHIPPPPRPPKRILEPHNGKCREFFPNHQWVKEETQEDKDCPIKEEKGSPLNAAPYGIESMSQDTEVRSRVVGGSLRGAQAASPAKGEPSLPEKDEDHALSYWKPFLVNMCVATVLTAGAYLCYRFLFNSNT
In words: % inhibition of PTPase activity, recombinant Protein Tyrosine Phosphatase 1b as the enzyme at a concentration 50 uM. In a few lines: as §5

The target in test [13] is T1, Tyrosine-protein phosphatase non-receptor type 1 (Rattus norvegicus). In words: Inhibition of PTPase activity using recombinant r-PTP1B as the enzyme and IR-triphosphopeptide as substrate at 50 uM. In a few lines:
as §5

Test [14] relates to Mus musculus. The test can be described thus: Evaluated in vivo for their ability to decrease plasma glucose levels in diabetic C57BL/KsJ db/db mouse at a dose 50 mg/kg/day, *p indicates <0.05. The class given is functional. In a few lines: as §1
Test [15] addresses T4, Tyrosine-protein phosphatase non-receptor type 1 (Mus musculus) (UniProt P35821).
T4 sequence (whole entry): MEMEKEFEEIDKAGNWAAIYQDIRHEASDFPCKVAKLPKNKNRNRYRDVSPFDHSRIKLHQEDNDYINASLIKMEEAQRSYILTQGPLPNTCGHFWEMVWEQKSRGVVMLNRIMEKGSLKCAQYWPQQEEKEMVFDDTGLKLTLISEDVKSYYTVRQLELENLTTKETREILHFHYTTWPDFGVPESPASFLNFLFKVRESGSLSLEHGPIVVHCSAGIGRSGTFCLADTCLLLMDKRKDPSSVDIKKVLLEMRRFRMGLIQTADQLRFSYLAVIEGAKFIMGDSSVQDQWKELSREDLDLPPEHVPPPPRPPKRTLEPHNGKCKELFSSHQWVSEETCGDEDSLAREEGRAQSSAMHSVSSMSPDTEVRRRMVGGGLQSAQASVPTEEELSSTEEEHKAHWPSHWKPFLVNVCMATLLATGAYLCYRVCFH
In words: In vivo ability to decrease plasma glucose levels in diabetic C57BL/KsJ ob/ob mouse at a dose 100 mg/kg/day. The class given is functional, organism-based. In a few lines: as §1

For test [16], the target named is T2, Tyrosine-protein phosphatase non-receptor type 1. In words: Inhibition of PTPase activity using recombinant r-PTP1B and IR-triphosphopeptide as substrate; ND is no data. In a few lines:
as §5

The target of test [17] is T4, Tyrosine-protein phosphatase non-receptor type 1 (Mus musculus). The test can be described thus: Ability to decrease plasma insulin levels in mouse at a dose 100 mg/kg/day. The class given is functional, organism-based. In a few lines:
as §1

The test system of test [18] is Mus musculus. In words: Evaluated for their ability to decrease plasma insulin levels in mouse at a dose 100 mg/kg/day. The class given is functional. In a few lines: as §3
In test [19] the test system is Mus musculus. The test is described as §4. The class given is functional. In a few lines: as §3
The source holds these as a separate data set.

Test [20] has as its system Mus musculus. The test can be described thus: Evaluated in vivo for their ability to decrease plasma glucose levels in diabetic C57BL/KsJ ob/ob mouse at a dose 20 mg/kg/day; **p indicates <0.01. The class given is functional. In a few lines:
as §3

In test [21] the test system is Mus musculus. The test can be described thus: Evaluated for their ability to decrease plasma insulin level at a dose of 20 mg/kg/day; **p indicates <0.01. The class given is functional. In a few lines: as §3
Test [22] concerns the target T1, Tyrosine-protein phosphatase non-receptor type 1 (Rattus norvegicus). In words: Inhibition of PTPase activity using recombinant Protein-tyrosine phosphatase 1B as the enzyme and IR-triphosphopeptide as substrate at 50 uM. In a few lines:
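Recombinant rat PTP1B (human 321-aa form assayed the same way), activity about 1000-2000 nmol/min/mg, preincubated with compound for 10 min at 37 °C in HEPES pH 7.4. The reaction is started with 50 µM triphosphorylated insulin receptor 1142-1153 dodecapeptide and run 30 min at 37 °C. Released phosphate read by malachite green-molybdate at 650 nm, in quadruplicate. Result is percent inhibition versus control.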

Test [23] shares this target. The test can be described thus: Inhibition of Protein-tyrosine phosphatase 1B activity in rat hepatic membrane at a concentration of 50 uM using pNPP as the substrate. The class given is cell membranes. The note with it: Liver. In a few lines: as §2
Test [24] deals with T5, Tyrosine-protein phosphatase non-receptor type 1 (Homo sapiens, UniProt P18031).
T5 sequence (P18031 whole entry): T3 sequence (whole entry)
In words: Concentration required to inhibit PTPase activity, recombinant Protein Tyrosine Phosphatase 1b as the enzyme at a concentration 2.5 uM. In a few lines:
as §5

Molecules are shown by their SMILES.

With `C/C(=C\CC1SC(=O)NC1=O)c1cccc(OCc2nc(-c3ccc(OC(F)(F)F)cc3)oc2C)c1` (stereo not drawn), the Decrease was 18% in test [1], 63% in test [3] and 44% in test [4]. Moreover, the inhibition in test [2] turned out to be 46%. Besides, the concentration for half-maximal inhibition (IC50) in test [5] stood at 1.5 µM.

`C/C(=C\Cn1oc(=O)[nH]c1=O)c1cccc(OCc2nc(-c3ccccc3)oc2C)c1` (stereo in doubt; 49): the figures for the Decrease in [6], in [7] and in test [8] were 76%, 28% and 39%, respectively.

Consider `C/C(=C\Cn1oc(=O)[nH]c1=O)c1cccc(OCC#Cc2cc(C(F)(F)F)cc(C(F)(F)F)c2)c1`, for which, in test [2], the inhibition came out at 62%. For the same compound, in [9], the IC50 turned out to be 25 µM.

As to `CCCC/C(=C\Cn1oc(=O)[nH]c1=O)c1cccc(OCc2nc(-c3ccc(C(F)(F)F)cc3)oc2C)c1`, the Decrease in test [10] was 88%; in [11], 61%. For the same compound, the inhibition amounted to 1.4% in [12] and 1.9% in [13].

`C/C(=C/C=C/Cn1oc(=O)[nH]c1=O)c1cccc(OCc2nc(-c3ccccc3)oc2C)c1`: the values for the Decrease in test [14], in [15] and in test [17] were 19%, “Not significant” and “Not significant”, respectively. In addition, the inhibition in test [2] was 55%. Also, in [16], the half-inhibitory concentration (IC50) entry was “Not significant”.

On to `CC/C(=C\Cn1oc(=O)[nH]c1=O)c1cccc(OCc2nc(-c3ccc(C(F)(F)F)cc3)oc2C)c1`, for which the Decrease was found to be 80% in test [18]; 63% in test [7]; 71% in test [19]; 32% in test [20]; 32% in test [21]. In addition, the inhibition in test [22] was determined as 90%; in [23], 57%.

Take `C/C(=C\Cn1oc(=O)[nH]c1=O)c1cccc(OCc2ccccn2)c1`: the inhibition in test [2] worked out at 5%. For the same compound, the IC50 in [24] came out at 9 µM.

The inhibition is how much of the control response was suppressed. Usually IC50 stands for the point on the concentration scale where inhibition reaches its midpoint.
